Reference: ChEMBL document CHEMBL1133640, “Structure-activity studies including a Psi(CH(2)-NH) scan of peptide YY (PYY) active site, PYY(22-36), for interaction with rat intestinal PYY receptors: development of analogues with potent in vivo activity in the intestine” (J Med Chem, 2000)
pIC50: −log10 of the molar value. Where a SMILES comes first, the peptide text is derived from it.

Key:
[1] = organism: Canis familiaris; test: Peak proabsorptive effects of intralbuminal Infusion on absorption of Na+ in the colon of awake dogs bearing ileal and/or Colonic Thiry-Vella Fistulasa; format: functional, organism-based; details: Canis lupus familiaris
[2] = organism: Canis familiaris; test: Peak proabsorptive effects of intralbuminal Infusion on absorption of Cl- in the ileum of awake dogs bearing ileal and/or Colonic Thiry-Vella Fistulasa; format: functional, organism-based; details: Canis lupus familiaris
[3] = organism: Canis familiaris; test: Peak proabsorptive effects of intralbuminal Infusion on absorption of Cl- in the colon of awake dogs bearing ileal and/or Colonic Thiry-Vella Fistulasa; format: functional, organism-based; details: Canis lupus familiaris
[4] = organism: Canis familiaris; test: Peak proabsorptive effects of intralbuminal Infusion on absorption of water in the colon of awake dogs bearing ileal and/or Colonic Thiry-Vella Fistulasa; format: functional, organism-based; details: Canis lupus familiaris
[5] = organism: Canis familiaris; test: Peak proabsorptive effects of intralbuminal Infusion on absorption of Na+ in the ileum of awake dogs bearing ileal and/or Colonic Thiry-Vella Fistulasa; format: functional, organism-based; details: Canis lupus familiaris
[6] = organism: Canis familiaris; test: Peak proabsorptive effects of intralbuminal Infusion on absorption of water in the ileum of awake dogs bearing ileal and/or Colonic Thiry-Vella Fistulasa; format: functional, organism-based; details: Canis lupus familiaris
[7] = system: Rattus norvegicus; test: Tested for in vivo antisecretory potency for inhibiting VIP-induced (30 micro g/kg/h) secretion in isolated jejunum in anesthetized rats.(95% CL); format: functional; details: read-out: ID50 (the source's name)
Procedure, shortened: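 Rats anesthetized, saphenous vein cannulated. Isolated jejunal loop instilled with 2000 μL fluid. At the end the loop is excised, measured and weighed before and after emptying. Net water flux (μL/cm/30 min) = (F-E)2000/L; negative means absorption. 6-8 animals per dose.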

[8] = biological target: Neuropeptide Y receptor type 1 (Homo sapiens, UniProt P25929); test: Affinity against Neuropeptide Y receptor Y1 in SK-N-MC cell line; format: cell-based
[9] = biological target: Neuropeptide Y receptor type 2 (Rattus norvegicus, UniProt Q9ERC0); test: Tested for the affinity for intestinal PYY from rat jejunum by using short circuit current (SCC) method.
[10] = biological target: T1, Neuropeptide Y receptor type 2 (Homo sapiens, UniProt P49146); test: Affinity against Neuropeptide Y receptor Y2 in SK-N-BE2 cell line
T1 sequence (P49146 whole entry): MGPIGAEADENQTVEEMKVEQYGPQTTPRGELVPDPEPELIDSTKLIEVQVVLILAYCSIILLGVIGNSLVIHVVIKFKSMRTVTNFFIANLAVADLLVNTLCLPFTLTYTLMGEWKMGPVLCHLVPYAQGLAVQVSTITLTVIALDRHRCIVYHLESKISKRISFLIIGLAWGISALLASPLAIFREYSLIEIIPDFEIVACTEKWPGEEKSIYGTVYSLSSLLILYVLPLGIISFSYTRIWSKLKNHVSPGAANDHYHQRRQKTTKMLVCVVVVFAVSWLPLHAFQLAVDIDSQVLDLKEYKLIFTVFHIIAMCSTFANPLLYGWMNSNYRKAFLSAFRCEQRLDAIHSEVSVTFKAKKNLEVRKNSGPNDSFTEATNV

Sequence of Neuropeptide Y receptor type 2 (Rattus norvegicus, UniProt Q9ERC0) (Q9ERC0 whole entry): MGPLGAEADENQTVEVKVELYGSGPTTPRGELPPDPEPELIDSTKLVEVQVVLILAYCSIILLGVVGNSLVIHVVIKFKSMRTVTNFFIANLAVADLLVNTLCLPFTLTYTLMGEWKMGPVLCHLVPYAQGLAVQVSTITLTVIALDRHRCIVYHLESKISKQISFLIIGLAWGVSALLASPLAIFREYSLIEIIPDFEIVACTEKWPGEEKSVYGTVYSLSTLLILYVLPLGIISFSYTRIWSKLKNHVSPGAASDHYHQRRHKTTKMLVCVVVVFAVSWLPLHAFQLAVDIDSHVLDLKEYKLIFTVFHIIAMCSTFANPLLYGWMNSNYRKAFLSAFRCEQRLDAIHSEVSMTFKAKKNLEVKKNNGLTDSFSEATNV
Sequence of Neuropeptide Y receptor type 1 (P25929 whole entry): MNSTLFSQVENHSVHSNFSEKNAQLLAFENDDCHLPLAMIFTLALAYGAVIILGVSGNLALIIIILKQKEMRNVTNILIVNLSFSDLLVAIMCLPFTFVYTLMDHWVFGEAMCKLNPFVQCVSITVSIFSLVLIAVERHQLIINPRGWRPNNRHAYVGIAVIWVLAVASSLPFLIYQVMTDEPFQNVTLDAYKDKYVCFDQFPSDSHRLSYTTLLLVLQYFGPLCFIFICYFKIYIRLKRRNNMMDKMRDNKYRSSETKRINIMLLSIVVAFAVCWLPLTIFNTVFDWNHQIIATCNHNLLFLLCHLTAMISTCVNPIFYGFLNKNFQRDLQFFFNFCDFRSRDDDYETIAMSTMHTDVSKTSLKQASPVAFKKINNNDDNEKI

Row | Compound | Absorption (u equiv min-1) [1] | Absorption (u equiv min-1) [2] | Absorption (u equiv min-1) [3] | Absorption [4] | Absorption (u equiv min-1) [5] | Absorption [6] | ED50 [7] | pIC50 [8] | pIC50 [9] | pIC50 [10]
1 | Ac-ASLRHWLNLVTRQRY-NH2 | 78 | 101 | 77 | 503 µL/min | 120 | 725 µL/min | 3.33e-05 µmol/kg |  |  | 
2 | CNC(=O)[C@H](Cc1ccc(O)cc1)NC(=O)[C@H](CCCNC(=N)N)NC(=O)[C@H](CCC(N)=O)NC(=O)[C@H](CCCNC(=N)N)NC(=O)[C@@H](NC(=O)[C@@H](NC(=O)[C@H](CC(C)C)NC(=O)[C@H](CC(N)=O)NC(=O)[C@H](CC(C)C)NC(=O)[C@H](Cc1c[nH]c2ccccc12)NC(=O)[C@H](Cc1cnc[nH]1)NC(=O)[C@H](CCCNC(=N)N)NC(=O)[C@H](CC(C)C)NC(=O)[C@H](CO)NC(=O)[C@H](C)NC(C)=O)C(C)C)[C@@H](C)O (Ac-ASLRHWLNLVTRQRY-NHMe) |  |  |  |  |  |  |  | < 6.00 | < 7.00 | < 7.00
